Values after ≈ are worked out from the molar mass of the structure shown.
What follows are compounds tested on Staphylococcus aureus (assay: Antibacterial activity against methicillin-sensitive Staphylococcus aureus ATCC 6538 measured after overnight incubation by broth double-dilution method).
Assay type: functional
In short: (§1)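 MIC by broth double-dilution in liquid Mueller-Hinton medium. Values are reported in µg/mL.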
In the case of `O=c1c2ccccc2[se]n1-c1ccccc1` [EBSELEN], the MIC is reported as 2 µg/mL (≈ 7.29 µM).

Each compound was assayed on Staphylococcus aureus (assay: Antibacterial activity against methicillin-sensitive Staphylococcus aureus ATCC 25923 measured after overnight incubation by broth double-dilution method).
Assay type: functional
In short: as §1
`O=c1c2ccccc2[se]n1-c1ccccc1` [EBSELEN] was tested, and the MIC was 3.9 µg/mL (≈ 14.2 µM).

Each compound was assayed on Staphylococcus aureus (assay: Antibacterial activity against methicillin-sensitive Staphylococcus aureus ATCC 29213 measured after overnight incubation by broth double-dilution method).
Assay type: functional
In short: as §1
In the case of `O=c1c2ccccc2[se]n1-c1ccccc1` [EBSELEN], the MIC is reported as 2 µg/mL (≈ 7.29 µM).

What follows are compounds tested on Staphylococcus aureus (assay: Antibacterial activity against methicillin-resistant Staphylococcus aureus ATCC 33591 measured after overnight incubation by broth double-dilution method).
Assay type: functional
In short: as §1
With `O=c1c2ccccc2[se]n1-c1ccccc1` [EBSELEN] the MIC was 0.5 µg/mL (≈ 1.82 µM).

What follows are compounds tested on Staphylococcus aureus (assay: Antibacterial activity against methicillin-resistant Staphylococcus aureus 1 measured after overnight incubation by broth double-dilution method).
Assay type: functional
In short: as §1
With `O=c1c2ccccc2[se]n1-c1ccccc1` [EBSELEN] the MIC was at most 0.25 µg/mL.

The compounds below were run on Staphylococcus aureus (assay: Antibacterial activity against methicillin-resistant Staphylococcus aureus 2 measured after overnight incubation by broth double-dilution method).
Assay type: functional
In short: as §1
For `O=c1c2ccccc2[se]n1-c1ccccc1` [EBSELEN], the MIC was 2 µg/mL (≈ 7.29 µM).

What follows are compounds tested on Staphylococcus aureus (assay: Antibacterial activity against methicillin-resistant Staphylococcus aureus BRS3 measured after overnight incubation by broth double-dilution method).
Assay type: functional
In short: as §1
In the case of `O=c1c2ccccc2[se]n1-c1ccccc1` [EBSELEN], the MIC is reported as 7.8 µg/mL (≈ 28.4 µM).

What follows are compounds tested on Staphylococcus aureus (assay: Antibacterial activity against methicillin-resistant Staphylococcus aureus C1 measured after overnight incubation by broth double-dilution method).
Assay type: functional
In short: as §1
Work on `O=c1c2ccccc2[se]n1-c1ccccc1` [EBSELEN] yielded an MIC of 2 µg/mL (≈ 7.29 µM).

What follows are compounds tested on Staphylococcus aureus (assay: Antibacterial activity against methicillin-resistant Staphylococcus aureus C2 measured after overnight incubation by broth double-dilution method).
Assay type: functional
In short: as §1
In the case of `O=c1c2ccccc2[se]n1-c1ccccc1` [EBSELEN], the MIC is reported as 1 µg/mL (≈ 3.65 µM).

Each compound was assayed on Staphylococcus aureus (assay: Antibacterial activity against methicillin-resistant Staphylococcus aureus C7 measured after overnight incubation by broth double-dilution method).
Assay type: functional
In short: as §1
With `O=c1c2ccccc2[se]n1-c1ccccc1` [EBSELEN] the MIC was 0.5 µg/mL (≈ 1.82 µM).

Each compound was assayed on Staphylococcus aureus (assay: Antibacterial activity against methicillin-resistant Staphylococcus aureus C14 measured after overnight incubation by broth double-dilution method).
Assay type: functional
In short: as §1
With `O=c1c2ccccc2[se]n1-c1ccccc1` [EBSELEN] the MIC was 2 µg/mL (≈ 7.29 µM).

Each compound was assayed on Staphylococcus aureus (assay: Antibacterial activity against methicillin-resistant Staphylococcus aureus C16 measured after overnight incubation by broth double-dilution method).
Assay type: functional
In short: as §1
Compound `O=c1c2ccccc2[se]n1-c1ccccc1` [EBSELEN] has an MIC of 3.9 µg/mL (≈ 14.2 µM).

Each compound was assayed on Staphylococcus aureus (assay: Antibacterial activity against methicillin-resistant Staphylococcus aureus C19 measured after overnight incubation by broth double-dilution method).
Assay type: functional
In short: as §1
`O=c1c2ccccc2[se]n1-c1ccccc1` [EBSELEN] was tested, and the MIC was 1 µg/mL (≈ 3.65 µM).

These compounds were tested on Staphylococcus aureus (assay: Antibacterial activity against methicillin-resistant Staphylococcus aureus G1 measured after overnight incubation by broth double-dilution method).
Assay type: functional
In short: as §1
With `O=c1c2ccccc2[se]n1-c1ccccc1` [EBSELEN] the MIC was 2 µg/mL (≈ 7.29 µM).

Each compound was assayed on Staphylococcus aureus (assay: Antibacterial activity against methicillin-resistant Staphylococcus aureus G6 measured after overnight incubation by broth double-dilution method).
Assay type: functional
In short: as §1
`O=c1c2ccccc2[se]n1-c1ccccc1` [EBSELEN] showed an MIC of 1 µg/mL (≈ 3.65 µM).

The compounds below were run on Staphylococcus aureus (assay: Antibacterial activity against methicillin-resistant Staphylococcus aureus G12 measured after overnight incubation by broth double-dilution method).
Assay type: functional
In short: as §1
For `O=c1c2ccccc2[se]n1-c1ccccc1` [EBSELEN], the MIC was 1 µg/mL (≈ 3.65 µM).

What follows are compounds tested on Staphylococcus aureus (assay: Antibacterial activity against methicillin-resistant Staphylococcus aureus G14 measured after overnight incubation by broth double-dilution method).
Assay type: functional
In short: as §1
Compound `O=c1c2ccccc2[se]n1-c1ccccc1` [EBSELEN] has an MIC of 1 µg/mL (≈ 3.65 µM).

What follows are compounds tested on Staphylococcus aureus (assay: Antibacterial activity against methicillin-resistant Staphylococcus aureus NRS4 measured after overnight incubation by broth double-dilution method).
Assay type: functional
In short: as §1
With `O=c1c2ccccc2[se]n1-c1ccccc1` [EBSELEN] the MIC was 7.8 µg/mL (≈ 28.4 µM).

These compounds were tested on Staphylococcus aureus (assay: Antibacterial activity against methicillin-resistant Staphylococcus aureus NRS51 measured after overnight incubation by broth double-dilution method).
Assay type: functional
In short: as §1
In the case of `O=c1c2ccccc2[se]n1-c1ccccc1` [EBSELEN], the MIC is reported as 1 µg/mL (≈ 3.65 µM).

What follows are compounds tested on Staphylococcus aureus (assay: Antibacterial activity against methicillin-resistant Staphylococcus aureus NRS77 measured after overnight incubation by broth double-dilution method).
Assay type: functional
In short: as §1
For `O=c1c2ccccc2[se]n1-c1ccccc1` [EBSELEN], the MIC was 3.9 µg/mL (≈ 14.2 µM).

Each compound was assayed on Staphylococcus aureus (assay: Antibacterial activity against methicillin-resistant Staphylococcus aureus S14 measured after overnight incubation by broth double-dilution method).
Assay type: functional
In short: as §1
For `O=c1c2ccccc2[se]n1-c1ccccc1` [EBSELEN], the MIC was at most 0.25 µg/mL.

Each compound was assayed on Staphylococcus aureus (assay: Antibacterial activity against methicillin-resistant Staphylococcus aureus S17 measured after overnight incubation by broth double-dilution method).
Assay type: functional
In short: as §1
`O=c1c2ccccc2[se]n1-c1ccccc1` [EBSELEN] gave an MIC of 1 µg/mL (≈ 3.65 µM).

What follows are compounds tested on Staphylococcus aureus (assay: Antibacterial activity against methicillin-resistant Staphylococcus aureus S22 measured after overnight incubation by broth double-dilution method).
Assay type: functional
In short: as §1
With `O=c1c2ccccc2[se]n1-c1ccccc1` [EBSELEN] the MIC was 1 µg/mL (≈ 3.65 µM).

What follows are compounds tested on Staphylococcus aureus (assay: Antibacterial activity against methicillin-resistant Staphylococcus aureus S24 measured after overnight incubation by broth double-dilution method).
Assay type: functional
In short: as §1
Work on `O=c1c2ccccc2[se]n1-c1ccccc1` [EBSELEN] yielded an MIC of 0.5 µg/mL (≈ 1.82 µM).

What follows are compounds tested on Staphylococcus aureus (assay: Antibacterial activity against methicillin-resistant Staphylococcus aureus USA100 measured after overnight incubation by broth double-dilution method).
Assay type: functional
In short: as §1
Work on `O=c1c2ccccc2[se]n1-c1ccccc1` [EBSELEN] yielded an MIC of 2 µg/mL (≈ 7.29 µM).

— ChEMBL document CHEMBL3864121, “Development of ebsulfur analogues as potent antibacterials against methicillin-resistant Staphylococcus aureus” (Bioorg Med Chem, 2016)
